# Bioassay records (PubChem BioAssay)
# Diaph inh CS = diaphorase inhibition or chemical oxidation counter-screen; diaphorase resazurin-to-resorufin fluorescence, NADH, 16 min; bacterial (C. kluyveri) enzyme, not human; 0.69% of 190,000 active; inhibition, % at 20 µM; AID 1217;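 active = primary screen inhibition at 20 µM above a set limit, cut at about 50% in these data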;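 note: plate controls were DMSO with full reaction for no effect and wells lacking NADH for full effect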
#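 Test system: Clostridium kluyveri diaphorase enzyme / Quantity: diaphorase at 0.14 U/mL in enzyme working solution / Incubation: 16-min room-temperature incubation before reading / Benchmarks: NADH-free wells as positive control, DMSO-only neutral wells / Signal: resorufin fluorescence 544/590 nm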
# PMI act satM6P = activators of human phosphomannose isomerase at near-saturating mannose 6-phosphate; coupled PMI enzyme assay, resazurin fluorescence, 20 min; active compounds read high; 1 = untreated enzyme, 0 = substrate-free blank; 0.34% of 190,000 active; activation factor at 20 µM; P34949;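 active = activation factor of 2 or more at 20 µM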
#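 assay system = human phosphomannose isomerase with PGI, G6PDH, diaphorase coupling enzymes | quantity = 15 ng/mL PMI | incubation = enzyme reaction with compound 20 min at room temperature | medium = HEPES pH 7.4 buffer with MgCl2 and Tween-20 | compound dosing = one concentration, 20 µM, in 1% DMSO | measured by = Diaphorase-driven resazurin-to-resorufin fluorescence, excitation 544, emission 590 nm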
# FLuc stim CS = firefly luciferase counter-screen for stimulation assays; 200,000 tested, under 10 active; activation factor at 10 µM; ATPlite luciferase biochemical, luminescence, 10 min; 0 = ATP-free wells, 1 = DMSO control; P08659;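 active = luciferase activation factor, scaled between plate controls, of at least 2 with compound at 10 µM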
# Target sequence (P08659 whole entry, looked up): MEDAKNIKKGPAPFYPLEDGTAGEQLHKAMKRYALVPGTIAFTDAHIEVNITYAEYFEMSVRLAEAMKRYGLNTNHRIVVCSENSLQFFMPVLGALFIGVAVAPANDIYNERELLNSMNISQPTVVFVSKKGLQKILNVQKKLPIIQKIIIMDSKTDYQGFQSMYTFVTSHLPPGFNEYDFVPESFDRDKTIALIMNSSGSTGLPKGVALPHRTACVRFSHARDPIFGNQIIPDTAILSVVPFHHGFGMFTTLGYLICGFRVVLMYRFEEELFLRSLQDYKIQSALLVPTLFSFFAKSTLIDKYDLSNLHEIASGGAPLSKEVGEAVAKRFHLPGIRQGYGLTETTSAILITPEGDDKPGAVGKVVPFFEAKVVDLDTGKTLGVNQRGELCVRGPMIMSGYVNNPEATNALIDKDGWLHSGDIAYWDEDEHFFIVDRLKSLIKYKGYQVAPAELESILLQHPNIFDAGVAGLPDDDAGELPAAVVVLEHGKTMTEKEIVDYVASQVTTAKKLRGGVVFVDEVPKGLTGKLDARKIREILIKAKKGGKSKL
#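 test system = cell-free luciferase reagent | medium = PBS as buffer for the ATP substrate | dosing = test compounds dosed from 2 mM stocks in 100% DMSO | incubation = 10 min at ambient temperature | detection = luminescence measurement of luciferase light output | benchmarks = low control with PBS replacing ATP, high control enzyme plus ATP without compound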
# Diaphorase act = diaphorase activation or chemical reduction counter-screen; AID 1229; activation factor at 20 µM; Diaphorase/resazurin coupled assay, resorufin fluorescence, 16 min; active compounds read high; 1 = vehicle wells, 0 = NADH-free wells; 0.005% of 190,000 active;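 active = diaphorase activity raised at least twofold by the compound at 20 µM; inactive = activation factor below 2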
#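 Measured by – red resorufin fluorescence at 544/590 nm excitation/emission · Test system – Clostridium kluyveri diaphorase, purified enzyme · Incubation – reaction time 16 min, room temperature · Buffer or medium – 50 mM HEPES pH 7.4 with 4.542 mM MgCl2, 0.005% Tween 20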
# PMI act = activators of human phosphomannose isomerase | 0.005% of 190,000 active | P34949 | purified human PMI, coupled resazurin fluorescence, 20 min; active compounds read high; 1 = vehicle control, 0 substrate-free wells | activation factor at 20 µM;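 active = activation factor of 2 or more at 20 µM, relative to plate controls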
# FLuc inhib CS = Photinus pyralis luciferase inhibition counter-screen. P08659. ATPLite firefly luciferase biochemical luminescence, 10 min. inhibition, % at 10 µM. 1.5% of 200,000 active. AID 1006;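 active = inhibition above about 50% when tested at 10 µM, limit read from the data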
# * marks the source's active call; other numbers are inactive results. Hits are enriched below; roughly 2.5% of the tested compounds scored in any of these assays.
SMILES,Diaph inh CS,PMI act satM6P,FLuc stim CS,Diaphorase act,PMI act,FLuc inhib CS
Cc1nc(-c2ccccc2)sc1-c1ccnn1C,18.3,0.9,0.4,0.8,0.9,56.7*
Cc1ccc2c(c1)/C(=N/OC(=O)c1ccc(F)cc1)CCS2,0.9,0.9,0.7,1,0.9,26.6
Cc1cc(C(F)(F)F)nc(SCCN2CCOCC2)c1C#N,2.9,2.2*,1,1,1.7,-1.4
COc1ccc(N2CSC3=C(C#N)C(c4cccc(OC)c4OC)CC(=O)N3C2)cc1 (configuration not stated),44.6,1.2,1,0.6,0.8,1.7
O=C1NC(=S)S/C1=C/c1ccc(N2CCOCC2)o1,24.5,1.1,0.4,0.8,1.3,64.0*
O=C(Nc1ccccc1)c1ccc[nH]1,2.2,1.1,1,1,1.1,-3.9
c1ccc2oc(-c3csc(N4CCOCC4)n3)cc2c1,22.4,0.7,0.1,0.8,0.6,85.8*
COc1cccc(/C=N/Nc2ncnc(N)c2[N+](=O)[O-])c1OC,7.2,1,0.2,0.9,1,78.1*
CCC(=O)Nc1cccc(-c2cn3ccccc3n2)c1,13.7,0.9,0.7,0.9,0.9,28.2
CC(=O)Nc1cccc(-c2cn3ccc(C)cc3n2)c1,-10.9,1,0.2,1.1,1,76.3*
O=c1[nH]c2ccccc2c(O)c1O,72.4*,0.2,1.1,0.3,0.3,-9.7
Cc1ccc2oc(-c3ccccc3)nc2c1,8.3,0.9,0.2,0.9,0.9,75.7*
CC(=O)c1ccc(C(=O)N2CCc3c([nH]c4ccccc34)C2c2ccccn2)s1 (configuration not stated),-0.6,1,1,1,1,-2.6
N#CCCn1cc(/C=C2\NC(=S)N(c3ccccc3)C2=O)c(-c2ccc(F)cc2)n1,84.9*,0.9,1.1,0.2,0.9,-6.4
CC(C)OCCCn1c(SCC(=O)N2CCc3ccccc32)nc2ccccc2c1=O,7.1,1,1.1,0.9,1,-6.4
NC(=S)Nc1ccc2cn[nH]c2c1,8.5,0.9,1,0.9,0.9,-4.6
CC(C)C(NC(=O)OCc1ccccc1)C(=O)NC1CCCCC1 (configuration not stated),13.6,0.9,1,0.9,0.9,-4.0
COC(=O)c1ccc2nc(-c3cccc(N)c3)cn2c1,-1.1,1,0.1,1,0.9,90.3*
c1ccc2nc(-c3nc4ccccc4o3)ccc2c1,13.4,0.9,0.1,0.9,0.8,88.5*
COc1ccc(/C=N/Nc2nc3ccccc3c(=O)n2-c2ccccc2)cc1OC,25.4,1,0.3,0.7,0.8,69.3*
COc1ccc2nc(-n3c(O)c(C4=c5ccccc5=NC4=O)[nH]c3=S)sc2c1,52.0*,1,0.7,0.5,1,25.6
Cn1ccnc1SCC(=O)N(C1CCCCC1)C1CCCCC1,10.8,0.9,1,0.9,0.9,-4.3
CCN1CCN(Cc2ccc(NC(=O)Nc3cccs3)cc2)CC1,-0.6,1,0.3,1,1.2,73.6*
O=C(/C=C/c1ccco1)Nc1nc(-c2ccccn2)cs1,24.8,0.7,0.7,0.8,0.8,29.1
COc1ccc(/C=C/C(=O)NC(CCSC)C(=O)O)cc1 (configuration not stated),8.4,1.1,1,0.9,1.1,-2.7
SMILES,Diaph inh CS,PMI act satM6P,FLuc stim CS,Diaphorase act,PMI act,FLuc inhib CS
CCOC(=O)c1c(C)oc2c1c1c(c3ccccc32)OCN(Cc2cccnc2)C1,53.1*,0.3,1,0.5,0.3,-2.5
Cc1cccc(/C(N)=N/OC(=O)c2ccc(Cl)cc2Cl)c1,24.4,0.8,0.1,0.8,0.9,89.9*
COc1cccc(CN(C)C(=O)c2csc3c2CCCC3)c1OC,9.3,1,1,0.9,1,-4.3
CCc1ccc2oc(-c3cc(N)ccc3Cl)nc2c1,11.1,1,0.4,0.9,0.9,56.5*
Nc1cc2nc[nH]c2cc1N,60.6*,0.3,0.8,0.4,0.3,15.2
COc1ccc(NC(=O)Nc2cccs2)cc1Cl,11.9,0.8,0.4,0.9,0.9,57.9*
O=C(CSC1=Nc2ccccc2C2=NC(CC(=O)N3CCN(c4ccccc4)CC3)C(=O)N12)NCC1CCCO1 (configuration not stated),18.7,0.8,1.1,0.8,0.9,-5.8
COc1cc(/C=N/Nc2ccc(Cl)c(C(=O)O)c2)ccc1OC(=O)c1ccco1,-10.0,1.5,1,1.1,1.6,4.4
CCC(=O)Nc1cccc(NC(=S)NC(=O)c2ccc(Cl)cc2Cl)c1,15.3,0.9,1,0.8,0.8,-1.2
COc1cc(-c2csc(CCn3nc(C)cc3C)n2)cc(OC)c1OC,2.3,1,1,1,0.9,-4.8
Cc1ccc(C)c2nc(N3CCCC3)c(C#N)cc12,17.6,2*,1,0.8,1.1,-4.2
COc1ccccc1/C=N/OC(=O)c1ccc(C)cc1,14.0,1,0.3,0.9,0.8,71.2*
CSc1ccc(/C=N/Nc2ccc(Cl)c(C(=O)O)c2)cc1,9.1,2.4*,0.9,0.9,1.7,14.4
CCOc1cc([N+](=O)[O-])cc(/C=C2/NC(=O)N(Cc3ccccc3F)C2=O)c1O,56.4*,0.7,1,0.4,0.9,-1.8
Cc1cc(C)nc(NC(=O)/C=C/c2ccccc2Cl)c1,16.5,1,0.7,0.8,0.9,29.4
Cc1[nH]n(-c2nc(-c3cccc([N+](=O)[O-])c3)cs2)c(=O)c1C,8.8,1.1,0.4,0.9,1,61.0*
Cc1ccc(OCCCCNC2CCCC(C)C2C)c(C)c1 (configuration not stated),-6.9,1.1,1,1.1,1,-4.1
Cc1c(Cl)cccc1NC(=S)N1CCN(S(=O)(=O)c2cccs2)CC1,21.3,0.9,1,0.8,0.9,-3.9
COCC(C)n1c(C)cc(C(=O)COC(=O)c2n[nH]c3ccccc23)c1C (configuration not stated),18.2,1,0.2,0.8,1,75.7*
COc1ccc(OCC(=O)N/N=C(\C)c2ccc(-n3ccnc3)cc2)cc1,3.4,0.9,0.4,1,0.9,56.9*
COc1ccc(Cl)cc1S(=O)(=O)N1CCCC1=O,11.9,1,1.1,0.9,1,-7.0
O=C1N/C(=N\N=C\c2ccc3ncccc3c2)SC1Cc1ccc(SC(F)F)cc1 (configuration not stated),-3.5,1,0.4,1,1,60.8*
